# This excerpt belongs to a sample that is enriched for hits.
# H69AR growth 86K – proliferation blockers of H69AR lung cancer cells, primary screen, cell-based, human, 86K library | H69AR lung tumor viability, ATP luminescence, 72 h; active compounds read low | viability, % at 10 µM | 85,000 tested, 6% active;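 active = viability at or below 40%; inactive = viability above 40%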;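 also: multidrug resistant small cell line overexpressing MRP-1 efflux transporter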
# HUVEC prolif 384 – inhibitors of HUVEC proliferation, primary screen, cell-based, 384-well. viability, % at 10 µM (by protocol). 86,000 tested, 1.1% active. CellTiter-Glo luminescence, 72 h; active compounds read low;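 active = viability at or below 30%; inactive = viability above 30%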
# Fibroblast inh – antiproliferative effect on LL 47 fibroblasts – human, LL 47 cells, CellTiter-Glo luminescence, primary screen | LL 47 human lung fibroblast viability, ATP luminescence; active compounds read low | viability, % at 10 µM | 85,000 tested, 1.1% active;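 active = viability at or below 50% in the single dose screen; inactive = viability above 50%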;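 also: compound exposure lasted 72 h before the ATP readout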
#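 Material: human lung fibroblast line LL 47, low passage; Evaluation: viability percentage against median untreated-cell control; Buffer or medium: 15% FBS in IMEM; Incubation: 72 h compound exposure at 37 °C after overnight plating; Dosing: 0.1% DMSO in all compound wells; Measured by: CellTiter-Glo luminescence.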
# HCT116 bCat-KO – primary screen for growth suppressors in beta-catenin knockout HCT116 cells (colon tumor, human) | viability, % at 10 µM | 140,000 tested, 1.5% active | AID 818, 2007 | HCT116 beta-catenin knockout viability, CellTiter-Glo, 60 h; active compounds read low;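 active = viability at or under a set limit, the compound median less 4 SD, cut at about 6% in these data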
# PTK2B oligo ant – antagonists of Pyk2 self-association, primary screen, Q293 cells, FERM NanoBiT luminescence, HTS | Protein-tyrosine kinase 2-beta (Homo sapiens), Q14289 | active compounds read low | z-score (the deposit names both 25 µM and 10 µM) | 99,000 tested, 0.83% active | AID 1347419, 2020;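 active = Z-score of -3 or lower, scaled per plate to the spread of control and sample wells; inactive = z-score above -3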;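 also: negative z-score means lost luminescence so less FERM oligomerization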
# PTEN del growth – growth suppression of PTEN-null HCT116, primary screen, cell-based, CellTiter-Glo; 140,000 tested, 1.2% active; HCT116 PTEN-null viability, 60 h; active compounds read low; viability, % at 10 µM;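 active = viability at or below a set limit, 4 SD under the median of all tested compounds, cut at about 3.7% in these data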;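 also: PTEN knockout HCT116 line with beta catenin targeted HCT116 as companion control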
# Hits are given with their value; 0 = inactive; - = not tested or not shown.
SMILES,H69AR growth 86K,HUVEC prolif 384,Fibroblast inh,HCT116 bCat-KO,PTK2B oligo ant,PTEN del growth
COc1ccc(C(C)C)cc1S(=O)(=O)n1cnc(C)c1,27,0,0,0,0,0
O=C(CSc1nnc(-c2cccs2)n1-c1ccccc1)Nc1ccccc1,0,0,41.5,0,0,0
COC(=O)c1[nH]c2c(c1C)C(=O)CC(c1cc(OC)ccc1OC)C2 (stereo not drawn),22,0,0,0,-,0
CC(C)(C)NC(=O)CN(C(=O)Cn1nnc(-c2ccc(Cl)cc2)n1)C1CCN(Cc2ccccc2)CC1,0,0,0,1.6,0,0
CCOCCCn1c(=N)c(C(=O)NCc2ccc3c(c2)OCO3)cc2c(=O)n3cccc(C)c3nc21,0,0,0,2.8,0,0
CCOC(=O)N1CCN(c2ncnc3c2[nH]c2ccc(OC)cc23)CC1,0,0,0,0,0,0
c1ccc(N2CCN(c3nc(NCc4ccco4)c4ccccc4n3)CC2)cc1,-,-,-,2.4,0,3.1
N#CCc1nc2c3c4c(sc3ncn2n1)CCCC4,0,16.3,0,0,0,0
COc1cc(C(=O)NCC(=O)N/N=C(/C)c2cccs2)cc(OC)c1OC,-,-,-,0,0,0
O=c1cc(CN2CCN(c3ccc(F)cc3)CC2)c2cc3c(cc2o1)CCCC3,32,0,0,0,0,0
CNC(=O)NC(=O)C(C)OC(=O)c1cc2c(s1)CCCCC2 (stereo not drawn),-,-,-,0,-,0
CNC(=O)[C@@]1(C)C=C[C@@H](Cc2ccccc2)N1C(=O)OC,-,-,-,0,-,0
O=C(NNC(=O)[C@@H]1CCCC[C@@H]1C(=O)O)Nc1ccccc1,-,-,-,0,-,0
O=[N+]([O-])c1cccc(-c2n[nH]c(=S)n2Cc2ccccc2)c1,-,-,-,0,-,0
CC(C)CCn1c(-c2nonc2N)nc2ccccc21,10.8,0,0,0,0,0
CCc1c(C)nc(Nc2nc(C)c3ccc(OC)cc3n2)[nH]c1=O,0,0,0,0,0,0
CC1=C(C(=O)Nc2ccccc2)C(c2ccc(C)o2)n2c(s/c(=C\c3ccco3)c2=O)=N1 (stereo not drawn),3.5,0,0,0,0,0
COc1ccccc1-n1c(CNC(=O)c2ccco2)nnc1SCC(=O)Nc1nccs1,33,0,0,0,-,0
O=C(CCCOc1ccccc1)NC1CCCc2ccccc21 (stereo not drawn),-,-,-,0,-,0
COc1cccc(C(=O)COC(=O)c2ccc(NC(C)=O)cc2)c1,-,-,-,0,-,0
O=[N+]([O-])c1ccc(Sc2cccc3cccnc23)c([N+](=O)[O-])c1,1.6,0,4.2,1.6,0,2.2
COc1ccc2cc3cc(C(=O)NCCN4CCN(c5ccccc5F)CC4)oc3nc2c1,0,0,0,0,-3.13,0
CCN(CC)S(=O)(=O)c1cccc(-c2nnc(SCC(=O)c3cc(C)n(C4CC4)c3C)o2)c1,0,0,0,-,0,-
N#CC1=C2Nc3ccccc3N2C(=O)NC1(c1ccccc1)C(F)(F)F (stereo not drawn),-,-,-,0,-3.1,0
Cc1ccc(NC(=O)c2nc[nH]c2C(=O)Nc2ccc(C)cc2)cc1,-,-,-,0,0,0
SMILES,H69AR growth 86K,HUVEC prolif 384,Fibroblast inh,HCT116 bCat-KO,PTK2B oligo ant,PTEN del growth
COc1ccc(/C=C/c2ccncc2)c2ccccc12,14,0,0,0,0,0
Cc1ccc2[nH]c3c(c2c1)CN(C(=O)CN1c2ccc(F)cc2CCC1C)CC3 (stereo not drawn),11,0,0,0,0,0
O=C(CSc1ccccn1)Nc1nc2ccccc2s1,-,-,-,0,-,0
CCOC(=O)C1C(=O)C=C(c2ccc(Br)cc2)CC1c1ccco1 (stereo not drawn),27.6,0,0,0,0,0
NC(=O)C1CCN(C(=O)c2ccco2)CC1,0,0,0,0,0,0
N/C(=N\c1nc2ccccc2o1)NC(=O)c1ccccc1NC(=O)c1ccccc1,27.4,0,0,0,0,0
N#Cc1ccc(C2=NC(C(F)(F)F)(C(F)(F)F)c3c(n(Cc4ccco4)c(=O)[nH]c3=O)N2)cc1,35,0,0,0,0,0
CCOC(=O)c1sc(NC(=O)CCn2nnc3ccccc32)c(C(=O)OCC)c1C,36.4,0,0,-,-,-
C=C(C(=O)c1ccccc1)C(C)CC(=O)c1ccccc1 (stereo not drawn),-,-,-,2.1,-,1.5
CCN1C(=O)/C(=C2\C=Cc3ccccc3N2CC)SC1=S,-,-,-,0,0,0
CC(=O)n1cc(C2C(=O)CCCC2=O)c2ccccc21,0,0,0,0,0,0
COc1cc(-c2noc(CCCC(=O)NCc3ccccc3)n2)cc(OC)c1OC,0,0,0,0,0,0
CCOC(=O)C(C(=O)Nc1cccc(C)c1)C1CCCCC1 (stereo not drawn),0,0,0,0,0,0
COc1ccc(S(=O)(=O)Nc2ccc(C(F)(F)F)cc2)cc1OC,0,0,0,0,-3.4,0
CC1=NN(c2ccccc2)C(=O)/C1=C/C=C/c1ccccc1,-,-,-,3.4,-,3.2
O=C(CSc1nc2c(c(C(F)(F)F)n1)CCc1ccccc1-2)NCc1ccco1,30,0,0,0,0,0
O=C(NN1C(=O)c2ccccc2NC1c1ccccn1)c1ccc([N+](=O)[O-])cc1 (stereo not drawn),-,-,-,0,-,0
O=c1c2ccccc2nc(SCc2cn3ccsc3n2)n1-c1ccccc1F,0,0,0,0,-3.5,0
CC(C)c1onc(C(=O)N2CCN(Cc3ccccc3)CC2)c1[N+](=O)[O-],-,-,-,0,-,0
CCOC(=O)Nc1nc(-c2ccccc2)c(C(=O)c2ccc(Cl)cc2)s1,-,-,-,0,-3.4,0
O=C(CCCC(=O)OCC(Cl)=C(Cl)Cl)Nc1ccc(F)cc1,-,-,-,0,0,0
CC1CN(S(=O)(=O)c2ccc(C(=O)Nc3ccc(S(=O)(=O)Nc4ncccn4)cc3)cc2)CC(C)O1 (stereo not drawn),-,-,-,0,-,0
C=CCn1c(C)cc(C(=O)Cn2ncc(Cl)c(Cl)c2=O)c1C,-,-,-,1.7,-,1.4
COc1ccccc1N1CCN(C(=O)c2sc3nc(-c4ccc(F)cc4)cn3c2C)CC1,0,0,0,0,-,0
CC1CCCC(NC(=S)Nc2ccc(SC(F)F)cc2)C1C (stereo not drawn),9.1,0,34.1,0,0,0
Nc1nonc1-c1nc2ccccc2n1Cc1ccccc1,17.4,0,0,0,0,0
COc1cccc(-c2nnc3sc(-c4ccc(C)cc4)nn23)c1,-,-,-,0,-,0
